# Measured values as given in publication PMC10644204 (Pharmacology Research & Perspectives, 2023).
# Where “and” joins values, the source holds several entries; their conditions need not be identical. Equal values may be shown once. Read-outs that look alike come from different tables or passages of the source.
# Legend:
# [1] = system: healthy participants; assay: Safety assessments; format: in vivo, human
# In short: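 Part 2 healthy participants confined from Day −2 of period 1 to Day 9 of period 4. […] AEs monitored throughout, recording duration, severity, causality and outcome, alongside safety ECGs, laboratory tests, physical examination and vital signs.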
# [2] = system: dogs; conditions: single dose of GSK'254 17 mg kg^−1, cited from earlier work
# [3] = system: HIV‐1; conditions: GSK'254 200 mg QD, treatment-naive people living with HIV-1, phase IIa; cited from earlier work
# [4] = GSK'254 200 mg QD, healthy participants, previous studies; cited from earlier work
# [5] = GSK'254 200 mg QD, treatment-naive people living with HIV-1; cited from earlier work
# [6] = system: healthy participants and people living with HIV‐1; conditions: short-term administration; cited from earlier work
# [7] = part 2, GSK'254 100 mg (N = 40)
# [8] = part 2, GSK'254 500 mg (N = 40)
smiles,measurement,setting,value
C=C(C)[C@@H]1CC[C@]2(NCCN3CCS(=O)(=O)CC3)CC[C@]3(C)[C@H](CC[C@@H]4[C@@]5(C)CC=C(C6=CC[C@@](CF)(C(=O)O)CC6)C(C)(C)[C@@H]5CC[C@]43C)[C@@H]12 [GSK'254],AE: Gastrointestinal disorders,[1]; [7],1 (3) n (%)
same,AE: General disorders and administration site conditions,[1]; [7],0 n (%)
same,AE: Immune system disorders,[1]; [7],0 n (%)
same,AE: Infections and infestations,[1]; [7],0 n (%)
same,AE: Maculopapular rash,[1]; [7],1 (3) n (%)
same,AE: Medical device site dermatitis,[1]; [7],0 n (%)
same,AE: Nausea,[1]; [7],0 n (%)
same,AE: Nervous system disorders,[1]; [7],0 n (%)
same,AE: Renal and urinary disorders,[1]; [7],0 n (%)
same,AE: Reproductive system and breast disorders,[1]; [7],0 n (%)
same,"AE: Respiratory, thoracic, and mediastinal disorders",[1]; [7],1 (3) n (%)
same,AE: Skin and subcutaneous tissue disorders,[1]; [7],3 (8) n (%)
same,AE: Vessel puncture site pain,[1]; [7],0 n (%)
same,Any AE,[1]; [7],5 (13) n (%)
same,Any drug-related AE,[1]; [7],2 n (%) and 2 (5) n (%)
same,Drug-related AE: Abdominal pain,[1]; [7],0 n (%)
same,Drug-related AE: Acne,[1]; [7],2 (5) n (%)
same,Drug-related AE: Diarrhea,[1]; [7],0 n (%)
same,Drug-related AE: Fatigue,[1]; [7],0 n (%)
same,Drug-related AE: Gastrointestinal disorders,[1]; [7],0 n (%)
same,Drug-related AE: General disorders and administration site conditions,[1]; [7],0 n (%)
same,Drug-related AE: Maculopapular rash,[1]; [7],0 n (%)
same,Drug-related AE: Nausea,[1]; [7],0 n (%)
same,Drug-related AE: Pruritus,[1]; [7],1 (3) n (%)
same,Drug-related AE: Renal and urinary disorders,[1]; [7],0 n (%)
same,Drug-related AE: Skin and subcutaneous tissue disorders,[1]; [7],2 (5) n (%)
same,Drug-related AE: Urinary hesitation,[1]; [7],0 n (%)
same,AE: Abdominal pain,[1]; [8],1 (3) n (%)
same,AE: Acne,[1]; [8],0 n (%)
same,AE: Diarrhea,[1]; [8],6 n (%) and 6 (15) n (%)
same,AE: Gastrointestinal disorders,[1]; [8],7 (18) n (%)
same,AE: General disorders and administration site conditions,[1]; [8],3 (8) n (%)
same,AE: Immune system disorders,[1]; [8],0 n (%)
same,AE: Infections and infestations,[1]; [8],1 (3) n (%)
same,AE: Maculopapular rash,[1]; [8],1 (3) n (%)
same,AE: Medical device site dermatitis,[1]; [8],2 (5) n (%)
same,AE: Nausea,[1]; [8],2 (5) n (%)
same,AE: Nervous system disorders,[1]; [8],1 (3) n (%)
same,AE: Renal and urinary disorders,[1]; [8],0 n (%)
same,AE: Reproductive system and breast disorders,[1]; [8],0 n (%)
same,"AE: Respiratory, thoracic, and mediastinal disorders",[1]; [8],0 n (%)
same,AE: Skin and subcutaneous tissue disorders,[1]; [8],2 (5) n (%)
same,AE: Vessel puncture site pain,[1]; [8],0 n (%)
same,Any AE,[1]; [8],10 (25) n (%)
same,Any drug-related AE,[1]; [8],7 n (%) and 7 (18) n (%)
same,Drug-related AE: Abdominal pain,[1]; [8],1 (3) n (%)
same,Drug-related AE: Acne,[1]; [8],0 n (%)
same,Drug-related AE: Fatigue,[1]; [8],0 n (%)
same,Drug-related AE: Gastrointestinal disorders,[1]; [8],6 (15) n (%)
same,Drug-related AE: General disorders and administration site conditions,[1]; [8],0 n (%)
same,Drug-related AE: Maculopapular rash,[1]; [8],1 (3) n (%)
same,Drug-related AE: Nausea,[1]; [8],2 (5) n (%)
same,Drug-related AE: Pruritus,[1]; [8],0 n (%)
same,Drug-related AE: Renal and urinary disorders,[1]; [8],0 n (%)
same,Drug-related AE: Skin and subcutaneous tissue disorders,[1]; [8],1 (3) n (%)
same,Drug-related AE: Urinary hesitation,[1]; [8],0 n (%)
same,Maximum concentration,[2]; dog,7960 ng/mL
same,QT interval effects,"[2]; dogs, telemetry",minimal QT interval effects were observed in one dog
same,Mean reduction from baseline in HIV-1 RNA,[3],2 log10 copies/mL
same,Geometric mean Cmax,[4],1040 to 1780 ng/mL
same,Geometric mean Cmax,[5],1860 ng/mL
same,Tolerability,[6],generally well tolerated
